Assay results gathered from unrelated publications.
Compare with care: the assays were run in different laboratories.

SMILES | technique | matrix | time | logP
O=C(c1cc(Cc2n[nH]c(=O)c3ccccc23)ccc1F)N1CCN(C(=O)C2CC2)CC1 |  |  |  | 1.55
O=C(O)CCCNC(=O)c1ccc(O)c2ncccc12 |  |  |  | 0.71
CC1=NN(CNc2ccc(O)cc2)C(=O)C1=NNn1c(-c2ccccc2)nc2ccccc2c1=O |  |  |  | 4.19
CCc1nc(N)nc(N)c1-c1ccc(Cl)cc1 |  |  |  | 3.14
C=C[C@H]1C[N@]2CC[C@H]1C[C@@H]2C(O)c1ccnc2ccc(OC)cc12 (stereo partly shown) |  | water |  | 3.17
CCCCC1=NC2(CCCC2)C(=O)N1Cc1ccc(-c2ccccc2S(=O)(=O)Nc2noc(C)c2C)c(COCC)c1 |  |  |  | 4.26
CC1=NN(CNc2ccc(C(=O)O)cc2)C(=O)C1=NNn1c(-c2ccccc2)nc2ccccc2c1=O |  |  |  | 4.15
CC(=O)c1ccccc1 |  | water | 1 h | 1.51
CC1=NN(CNC(=O)c2ccccn2)C(=O)C1=NNn1c(-c2ccccc2)nc2ccccc2c1=O |  |  |  | 3.26
N#Cc1[nH]nnc1-c1cccc(OCc2cc(C(F)(F)F)ccc2C(F)(F)F)c1 | potentiometric |  |  | 5.5
CC(=O)N1N=C(c2cccc(O)c2)CC1c1ccc(Cl)cc1 (stereo not shown) | potentiometric |  |  | 2.98
C=C(C)[C@@H]1CCC(C)=C[C@H]1c1c(O)cc(CCCCC)cc1O |  |  |  | 7.11
CC(=O)NCN1N=C(C)C(=NNn2c(-c3ccccc3)nc3ccccc3c2=O)C1=O |  |  |  | 2.24
CNC(=O)c1ccccc1Sc1ccc2c(/C=C/c3ccccn3)n[nH]c2c1 |  |  |  | 3.1
CC1=NN(CNc2c(O)c(S(=O)(=O)O)cc3ccccc23)C(=O)C1=NNn1c(-c2ccccc2)nc2ccccc2c1=O |  |  |  | 5.01
N#Cc1[nH]nnc1-c1csc(-c2ccc(Cl)cc2)n1 | potentiometric |  |  | 4.5
